Assay results: ChEMBL document CHEMBL1127826, “Inhibitors of acyl-CoA:cholesterol acyltransferase (ACAT). 7. Development of a series of substituted N-phenyl-N'-[(1-phenylcyclopentyl)methyl]ureas with enhanced hypocholesterolemic activity” (J Med Chem, 1994)

system: Rattus norvegicus; test: Compound was evaluated in experiment 1 for Total cholesterol at 1.0 (mg/kg) dose; assay type: functional; set-up: unit not given beside the values; conditions: not given
Summary of the method: (§1)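 Chronic model in male Sprague-Dawley rats (200-225 g). Rats were fed chow with peanut oil 5.5%, cholesterol 1.5% and cholic acid ad libitum for 2 weeks. Test article was given by gavage once daily (morning) in the second week, as a CMC/Tween aqueous suspension. Blood was taken by cardiac puncture under ether 24 h after the last dose. Plasma total, HDL and nonHDL cholesterol were measured with an Abbott VP analyzer using dextran sulfate precipitation, reported as mg/dL and % change from control. Controls were cholesterol-fed rats and rats switched to chow in week 2.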

Compound | TC
CC(C)c1cccc(C(C)C)c1NC(=O)NCC1(c2cccc(CN3CCOCC3)c2)CCCC1 | 273

system: Rattus norvegicus; test: Compound was evaluated in experiment 1 for High density lipoproteins at 10 (mg/kg) dose; assay type: functional; conditions: not given; summary of the method: as §1

Compound | HDL-C
CC(C)c1cccc(C(C)C)c1NC(=O)NCC1(c2cccc(CN3CCOCC3)c2)CCCC1 | 30

system: not listed separately; test: Compound was evaluated for the distribution coefficient at pH 7.4; assay type: physicochemical; conditions: octanol/water, read-out: logD

logD | Compound
3.64 | CC(C)c1cccc(C(C)C)c1NC(=O)NCC1(c2cccc(CN)c2)CCCC1
3.61 | CC(C)c1cccc(C(C)C)c1NC(=O)NCC1(c2cccc(CC#N)c2)CCCC1
5.23 | CC(C)c1cccc(C(C)C)c1NC(=O)NCC1(c2cccc(CBr)c2)CCCC1
4.87 | CC(C)c1cccc(C(C)C)c1NC(=O)NCC1(c2cccc(CN(C)C)c2)CCCC1.Cl
3.55 | CC(C)c1cccc(C(C)C)c1NC(=O)NCC1(c2cccc(CN(CCO)CCO)c2)CCCC1
4.37 | CC(C)c1cccc(C(C)C)c1NC(=O)NCC1(c2cccc(CN3CCOCC3)c2)CCCC1
4.55 | CC(=O)OCCN(CCOC(C)=O)Cc1cccc(C2(CNC(=O)Nc3c(C(C)C)cccc3C(C)C)CCCC2)c1

species: Rattus norvegicus; test: Percent change in total cholesterol in peanut oil (5.5%)-, cholic acid (0.3%)-, Cholesterol (1.5%)-fed rats after a single dose.; assay type: functional; conditions: not given
Summary of the method: (§2)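 Male Sprague-Dawley rats (200-225 g), n=5-7/group, given a single oral dose at 4 p.m. as a suspension in 1.5% CMC/0.2% Tween-20 in water (50 mg/kg); controls received vehicle alone. The rats then had free access to chow with peanut oil, cholesterol and cholic acid. At 8 a.m. next day they were bled by cardiac puncture under ether, and serum total cholesterol was measured as % change versus controls (unpaired two-tailed t-test).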

Compound | Delta TC [%]
CC(C)c1cccc(C(C)C)c1NC(=O)NCC1(c2ccc(OCc3ccccc3)cc2)CCCC1 | -33
CC(C)c1cccc(C(C)C)c1NC(=O)NCC1(c2cccc(CN)c2)CCCC1 | -49
CC(C)c1cccc(C(C)C)c1NC(=O)NCC1(c2ccccc2[N+](=O)[O-])CCCC1 | -45
CC(C)c1cccc(C(C)C)c1NC(=O)NCC1(c2cccc(CC#N)c2)CCCC1 | -31
CC(C)c1cccc(C(C)C)c1NC(=O)NCC1(c2ccc(O)cc2)CCCC1 | -31
CC(C)c1cccc(C(C)C)c1NC(=O)NCC1(c2cccc(N)c2)CCCC1 | -75
CC(C)c1cccc(C(C)C)c1NC(=O)NCC1(c2cccc(CN(C)C)c2)CCCC1.Cl | -44
CC(C)c1cccc(C(C)C)c1NC(=O)NCC1(c2cccc(CN(CCO)CCO)c2)CCCC1 | -33
CC(C)c1cccc(C(C)C)c1NC(=O)NCC1(c2cccc(CN3CCOCC3)c2)CCCC1 | -47
CC(=O)OCCN(CCOC(C)=O)Cc1cccc(C2(CNC(=O)Nc3c(C(C)C)cccc3C(C)C)CCCC2)c1 | -35

system: Rattus norvegicus; test: Compound was evaluated in experiment 1 for High density lipoproteins at 0.3 (mg/kg) dose; assay type: functional; conditions: not given; summary of the method: as §1

Compound | HDL-C
CC(C)c1cccc(C(C)C)c1NC(=O)NCC1(c2cccc(CN3CCOCC3)c2)CCCC1 | 14

system: Rattus norvegicus; test: Compound was evaluated in experiment 1 for non High density lipoproteins at 10 (mg/kg) dose; assay type: functional; conditions: not given; summary of the method: as §1

Compound | Non-HDL-C
CC(C)c1cccc(C(C)C)c1NC(=O)NCC1(c2cccc(CN3CCOCC3)c2)CCCC1 | 84

system: Rattus norvegicus; test: Compound was evaluated in experiment 1 for High density lipoproteins at 3.0 (mg/kg) dose; assay type: functional; conditions: not given; summary of the method: as §1

Compound | HDL-C
CC(C)c1cccc(C(C)C)c1NC(=O)NCC1(c2cccc(CN3CCOCC3)c2)CCCC1 | 16

system: Rattus norvegicus; test: Compound was evaluated for the percentage change in total cholesterol in peanut oil (5.5%)-cholic acid (0.3%)-cholesterol (1.5%)-fed rats at 30 mg/kg; assay type: functional; conditions: not given

Compound | Delta TC [%]
CC(C)c1cccc(C(C)C)c1NC(=O)NCC1(c2cccc(CN(C)C)c2)CCCC1.Cl | -46
CC(C)c1cccc(C(C)C)c1NC(=O)NCC1(c2cccc(CN(CCO)CCO)c2)CCCC1 | -63
CC(C)c1cccc(C(C)C)c1NC(=O)NCC1(c2cccc(CN3CCOCC3)c2)CCCC1 | -70
CC(=O)OCCN(CCOC(C)=O)Cc1cccc(C2(CNC(=O)Nc3c(C(C)C)cccc3C(C)C)CCCC2)c1 | -71

system: Rattus norvegicus; test: Compound was evaluated in experiment 1 for Change in total cholesterol at 10 (mg/kg) dose; assay type: functional; conditions: not given; summary of the method: as §1

Compound | Change TC [%]
CC(C)c1cccc(C(C)C)c1NC(=O)NCC1(c2cccc(CN3CCOCC3)c2)CCCC1 | -63

system: Rattus norvegicus; test: Compound was evaluated in experiment 1 for change in non High density lipoprotein at the doses at 1.0 (mg/kg) dose; assay type: functional; conditions: not given; summary of the method: as §1

Compound | Change non HDL-C [%]
CC(C)c1cccc(C(C)C)c1NC(=O)NCC1(c2cccc(CN3CCOCC3)c2)CCCC1 | -14

system: Rattus norvegicus; test: Compound was evaluated in experiment 1 for Change in High density lipoproteins at 0.3 (mg/kg) dose; assay type: functional; conditions: not given; summary of the method: as §1

Compound | Change HDL -C [%]
CC(C)c1cccc(C(C)C)c1NC(=O)NCC1(c2cccc(CN3CCOCC3)c2)CCCC1 | 16

system: Rattus norvegicus; test: Compound was evaluated in experiment 1 for Total cholesterol at 3.0 (mg/kg) dose; assay type: functional; set-up: unit not given beside the values; conditions: not given; summary of the method: as §1

Compound | TC
CC(C)c1cccc(C(C)C)c1NC(=O)NCC1(c2cccc(CN3CCOCC3)c2)CCCC1 | 218

system: Rattus norvegicus; test: Compound was evaluated in experiment 1 for Change in total cholesterol at 1.0 (mg/kg) dose; assay type: functional; conditions: not given; summary of the method: as §1

Compound | Change TC [%]
CC(C)c1cccc(C(C)C)c1NC(=O)NCC1(c2cccc(CN3CCOCC3)c2)CCCC1 | -13

system: Rattus norvegicus; test: Compound was evaluated in experiment 1 for Change in High density lipoproteins at 10 (mg/kg) dose; assay type: functional; conditions: not given; summary of the method: as §1

Compound | Change HDL -C [%]
CC(C)c1cccc(C(C)C)c1NC(=O)NCC1(c2cccc(CN3CCOCC3)c2)CCCC1 | 162

system: Rattus norvegicus; test: Compound was evaluated in experiment 1 for change in non High density lipoprotein at the doses at 0.3 (mg/kg) dose; assay type: functional; conditions: not given; summary of the method: as §1

Compound | Change non HDL-C [%]
CC(C)c1cccc(C(C)C)c1NC(=O)NCC1(c2cccc(CN3CCOCC3)c2)CCCC1 | -26

system: Rattus norvegicus; test: Compound was evaluated in experiment 1 for High density lipoproteins at 1.0 (mg/kg) dose; assay type: functional; conditions: not given; summary of the method: as §1

Compound | HDL-C
CC(C)c1cccc(C(C)C)c1NC(=O)NCC1(c2cccc(CN3CCOCC3)c2)CCCC1 | 13

system: Rattus norvegicus; test: Compound was evaluated in experiment 1 for non High density lipoproteins at 3.0(mg/kg) dose; assay type: functional; conditions: not given; summary of the method: as §1

Compound | Non-HDL-C
CC(C)c1cccc(C(C)C)c1NC(=O)NCC1(c2cccc(CN3CCOCC3)c2)CCCC1 | 202

system: Rattus norvegicus; test: Compound was evaluated in experiment 1 for Change in High density lipoproteins at 1.0 (mg/kg) dose; assay type: functional; conditions: not given; summary of the method: as §1

Compound | Change HDL -C [%]
CC(C)c1cccc(C(C)C)c1NC(=O)NCC1(c2cccc(CN3CCOCC3)c2)CCCC1 | 10

system: Rattus norvegicus; test: Compound was evaluated in experiment 1 for non High density lipoproteins at 1.0 (mg/kg) dose; assay type: functional; conditions: not given; summary of the method: as §1

Compound | Non-HDL-C
CC(C)c1cccc(C(C)C)c1NC(=O)NCC1(c2cccc(CN3CCOCC3)c2)CCCC1 | 260

target: T1, Acyl-CoA:cholesterol acyltransferase (Oryctolagus cuniculus, UniProt Q95214); test: Tested for in vitro inhibition against Acyl coenzyme A:cholesterol acyltransferase of intestinal microsomes in cholesterol-fed rabbits; set-up: species or system Microsome; conditions: not given
T1 sequence (Q95214 whole entry): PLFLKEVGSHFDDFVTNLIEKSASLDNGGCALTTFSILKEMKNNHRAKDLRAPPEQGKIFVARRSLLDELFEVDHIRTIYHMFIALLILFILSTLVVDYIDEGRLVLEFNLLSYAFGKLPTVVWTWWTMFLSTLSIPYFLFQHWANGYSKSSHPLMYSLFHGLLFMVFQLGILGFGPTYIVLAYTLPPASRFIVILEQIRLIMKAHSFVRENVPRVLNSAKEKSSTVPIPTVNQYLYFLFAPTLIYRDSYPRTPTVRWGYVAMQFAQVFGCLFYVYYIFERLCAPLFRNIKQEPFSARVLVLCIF
Summary of the method: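 Microsomes were prepared from intestine of cholesterol-fed rabbits. ACAT activity was measured using [1-14C]oleoyl-CoA as substrate. Each determination was run in triplicate.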

IC50 [nM] | Compound
34 | CC(C)c1cccc(C(C)C)c1NC(=O)NCC1(c2ccc(OCc3ccccc3)cc2)CCCC1
440 | CC(C)c1cccc(C(C)C)c1NC(=O)NCC1(c2cccc(CN)c2)CCCC1
27 | CC(C)c1cccc(C(C)C)c1NC(=O)NCC1(c2ccccc2[N+](=O)[O-])CCCC1
24 | CC(C)c1cccc(C(C)C)c1NC(=O)NCC1(c2cccc(CC#N)c2)CCCC1
42 | CC(C)c1cccc(C(C)C)c1NC(=O)NCC1(c2ccc(O)cc2)CCCC1
21 | CC(C)c1cccc(C(C)C)c1NC(=O)NCC1(c2cccc(N)c2)CCCC1
44 | CC(C)c1cccc(C(C)C)c1NC(=O)NCC1(c2cccc(CBr)c2)CCCC1
67 | CC(C)c1cccc(C(C)C)c1NC(=O)NCC1(c2cccc(CN(C)C)c2)CCCC1.Cl
33 | CC(=O)OCCN(CCOC(C)=O)Cc1cccc(C2(CNC(=O)Nc3c(C(C)C)cccc3C(C)C)CCCC2)c1

system: Rattus norvegicus; test: Compound was evaluated in experiment 1 for Total cholesterol at 0.3 (mg/kg) dose; assay type: functional; set-up: unit not given beside the values; conditions: not given; summary of the method: as §1

Compound | TC
CC(C)c1cccc(C(C)C)c1NC(=O)NCC1(c2cccc(CN3CCOCC3)c2)CCCC1 | 237

system: Rattus norvegicus; test: Compound was evaluated in experiment 1 for Change in High density lipoproteins at 3.0 (mg/kg) dose; assay type: functional; conditions: not given; summary of the method: as §1

Compound | Change HDL -C [%]
CC(C)c1cccc(C(C)C)c1NC(=O)NCC1(c2cccc(CN3CCOCC3)c2)CCCC1 | 40

system: Rattus norvegicus; test: Compound was evaluated in experiment 1 for non High density lipoproteins at 0.3 (mg/kg) dose; assay type: functional; conditions: not given; summary of the method: as §1

Compound | Non-HDL-C
CC(C)c1cccc(C(C)C)c1NC(=O)NCC1(c2cccc(CN3CCOCC3)c2)CCCC1 | 224

system: Rattus norvegicus; test: Compound was evaluated in experiment 1 for Change in total cholesterol at 0.3 (mg/kg) dose; assay type: functional; conditions: not given; summary of the method: as §1

Compound | Change TC [%]
CC(C)c1cccc(C(C)C)c1NC(=O)NCC1(c2cccc(CN3CCOCC3)c2)CCCC1 | -24

system: Rattus norvegicus; test: Compound was evaluated in experiment 1 for Change in total cholesterol at 3.0 (mg/kg) dose; assay type: functional; conditions: not given; summary of the method: as §1

Compound | Change TC [%]
CC(C)c1cccc(C(C)C)c1NC(=O)NCC1(c2cccc(CN3CCOCC3)c2)CCCC1 | -31

system: Rattus norvegicus; test: Compound was evaluated in experiment 1 for Total cholesterol at 10 (mg/kg) dose; assay type: functional; set-up: unit not given beside the values; conditions: not given; summary of the method: as §1

Compound | TC
CC(C)c1cccc(C(C)C)c1NC(=O)NCC1(c2cccc(CN3CCOCC3)c2)CCCC1 | 118

system: Rattus norvegicus; test: Compound was evaluated in experiment 1 for change in non High density lipoprotein at the doses at 3.0 (mg/kg) dose; assay type: functional; conditions: not given; summary of the method: as §1

Compound | Change non HDL-C [%]
CC(C)c1cccc(C(C)C)c1NC(=O)NCC1(c2cccc(CN3CCOCC3)c2)CCCC1 | -33

system: Rattus norvegicus; test: Compound was evaluated in experiment 1 for change in non High density lipoprotein at the doses at 10 (mg/kg) dose; assay type: functional; conditions: not given; summary of the method: as §1

Compound | Change non HDL-C [%]
CC(C)c1cccc(C(C)C)c1NC(=O)NCC1(c2cccc(CN3CCOCC3)c2)CCCC1 | -71

species: Rattus norvegicus; test: Percent change in total cholesterol in peanut oil (5.5%) - cholic acid (0.3%) - Cholesterol (1.5%) fed rats after a single dose; assay type: functional; conditions: not given; summary of the method: as §2

Compound | Delta TC [%]
CC(C)c1cccc(C(C)C)c1NC(=O)NCC1(c2cccc(CBr)c2)CCCC1 | -26
